Assay results taken from ChEMBL document CHEMBL1138797, “6-azapyrimidine-2'-deoxy-4'-thionucleosides: antiviral agents against TK+ and TK- HSV and VZV strains” (J Med Chem, 2004).
In brackets after ≈: the same amount, converted by molar mass.

Columns and labels:
HEL [1] = assay: Effective concentration required to reduce […] (thymidine kinase deficient) VZV strain 07/1 virus plaque formation by 50% in HEL cell culture; assay type: functional, cell-based, Human alphaherpesvirus 3; conditions: Homo sapiens
E6SM [2] = assay: Minimum cytotoxic concentration that caused a microscopically detectable alteration of cell morphology in E6SM Cell Culture; assay type: functional; conditions: Homo sapiens
E6SM [3] = assay: Effective concentration required to reduce HSV-2 strain G virus plaque formation by 50% in E6SM Cell Culture; assay type: functional, cell-based; conditions: Homo sapiens
Outline: (§1)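 Confluent E6SM cell cultures in microtiter trays were infected with 20 PFU for a 1 h adsorption period, then washed free of residual virus and incubated with serial compound dilutions (400, 200, 100, ... μg/mL). Plaque formation was read when cytopathicity was complete in virus controls. […] The TK-deficient HSV-1 line refers to HSV-1/TK⁻ ACVʳ.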

HEL [4] = assay: Effective concentration required to reduce CMV AD169 strain virus plaque formation by 50% in HEL cell culture; assay type: functional, cell-based, Cytomegalovirus; conditions: Homo sapiens
Outline: (§2)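 Plaque-reduction assay in confluent HEL cell cultures. After 1 h adsorption of a 20 PFU virus input, residual virus was removed and cells were incubated with graded compound concentrations. Plaques were scored once cytopathicity was complete in untreated infected controls. […] The TK-deficient VZV line refers to strain YS/R.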

HEL [5] = assay: Effective concentration required to reduce CMV davis strain virus plaque formation by 50% in HEL cell culture; assay type: functional, cell-based, Cytomegalovirus; conditions: Homo sapiens; outline: as §2
E6SM [6] = assay: Effective concentration required to reduce vaccinia virus plaque formation by 50% in E6SM Cell Culture; assay type: functional, cell-based; conditions: Homo sapiens; outline: as §1
E6SM [7] = assay: Effective concentration required to reduce HSV-1 strain KOS ACV virus plaque formation by 50% in E6SM Cell Culture; assay type: functional, cell-based; conditions: Homo sapiens; outline: as §1
E6SM [8] = assay: Effective concentration required to reduce HSV-1 strain KOS virus plaque formation by 50% in E6SM Cell Culture; assay type: functional, cell-based; conditions: Homo sapiens; outline: as §1
HEL [9] = assay: Effective concentration required to reduce TK+ (thymidine kinase presence) VZV strain YS virus plaque formation by 50% in HEL cell culture; assay type: functional, cell-based, Human alphaherpesvirus 3; conditions: Homo sapiens
HEL [10] = assay: Effective concentration required to reduce TK+ (thymidine kinase presence) VZV strain OKA virus plaque formation by 50% in HEL cell culture; assay type: functional, cell-based, Human alphaherpesvirus 3; conditions: Homo sapiens
HEL [11] = assay: Effective concentration required to reduce […] (thymidine kinase deficient) VZV strain YS/R virus plaque formation by 50% in HEL cell culture; assay type: functional, cell-based, Human alphaherpesvirus 3; conditions: Homo sapiens
[12] = Minimum cytotoxic concentration that causes microscopically detectable alteration of cell morphology in HEL cell culture; assay type: cell-based; conditions: human, HEL cells
[13] = Cytotoxic concentration required to reduce HEL cell growth by 50%; assay type: cell-based; conditions: human, HEL cells
HEL [14] = assay: Effective concentration required to reduce […] (thymidine kinase deficient) VZV strain YS/R virus plaque formation by 50% in HEL cell culture; No complete inhibition; assay type: functional, cell-based, Human alphaherpesvirus 3; conditions: Homo sapiens; outline: as §2

| Compound | EC50 (HEL [1]) | MCC (E6SM [2]) | EC50 (E6SM [3]) | EC50 (HEL [4]) | EC50 (HEL [5]) | EC50 (E6SM [6]) | EC50 (E6SM [7]) | EC50 (E6SM [8]) | EC50 (HEL [9]) | EC50 (HEL [10]) | EC50 (HEL [11]) | MCC [12] | CC50 [13] | EC50 (HEL [14]) |
| --- | --- | --- | --- | --- | --- | --- | --- | --- | --- | --- | --- | --- | --- | --- |
| Cc1nn([C@H]2C[C@H](O)[C@@H](CO)S2)c(=O)nc1N | > 40 µM | > 200 µg/mL | 24 µg/mL (≈ 92.9 µM) | > 40 µM | > 40 µM | 24 µg/mL (≈ 92.9 µM) | 120 µg/mL (≈ 465 µM) | 24 µg/mL (≈ 92.9 µM) | > 40 µM | > 40 µM | > 40 µM | > 40 µM | > 40 µM | – |
| Cc1nn([C@H]2C[C@H](O)[C@@H](CO)S2)c(=O)nc1O | 14 µM | > 200 µg/mL | 3.2 µg/mL (≈ 12.3 µM) | > 200 µM | > 200 µM | 2.2 µg/mL (≈ 8.48 µM) | 18 µg/mL (≈ 69.4 µM) | 1.3 µg/mL (≈ 5.01 µM) | 4.1 µM | 2.5 µM | – | > 200 µM | 166 µM | ≥ 5 µM |
| CCCc1nn([C@H]2C[C@H](O)[C@@H](CO)S2)c(=O)[nH]c1=O | > 40 µM | > 200 µg/mL | > 200 µg/mL | > 40 µM | > 40 µM | > 200 µg/mL | 120 µg/mL (≈ 418 µM) | > 200 µg/mL | > 40 µM | > 40 µM | > 40 µM | > 40 µM | > 40 µM | – |
| Cc1nn([C@H]2C[C@H](O)[C@@H](CO)S2)c(=O)[nH]c1=S | > 40 µM | > 200 µg/mL | 120 µg/mL (≈ 436 µM) | > 40 µM | > 40 µM | 120 µg/mL (≈ 436 µM) | 120 µg/mL (≈ 436 µM) | 120 µg/mL (≈ 436 µM) | > 40 µM | > 40 µM | > 40 µM | > 40 µM | > 40 µM | – |
| CCc1nn([C@H]2C[C@H](O)[C@@H](CO)S2)c(=O)nc1O | > 40 µM | > 200 µg/mL | > 200 µg/mL | > 40 µM | > 40 µM | > 200 µg/mL | > 200 µg/mL | 120 µg/mL (≈ 439 µM) | > 40 µM | > 40 µM | > 40 µM | > 40 µM | – | – |
| CC(=O)OC[C@H]1S[C@@H](n2nc(C)c(=S)[nH]c2=O)C[C@@H]1OC(C)=O | > 40 µM | ≥ 40 µg/mL | > 8 µg/mL | > 40 µM | > 40 µM | > 8 µg/mL | > 8 µg/mL | > 8 µg/mL | > 40 µM | > 40 µM | > 40 µM | > 40 µM | > 40 µM | – |
| Nc1nc2c(ncn2COCCO)c(=O)[nH]1 [ACYCLOVIR] | – | > 400 µg/mL | 0.07 µg/mL (≈ 0.311 µM) | > 200 µM | > 400 µM | 0.38 µg/mL (≈ 1.69 µM) | 48 µg/mL (≈ 213 µM) | 0.07 µg/mL (≈ 0.311 µM) | – | – | – | – | – | – |
| O=c1[nH]c(=O)n([C@H]2C[C@H](O)[C@@H](CO)O2)cc1/C=C/Br [BRIVUDINE] | 29 µM | > 400 µg/mL | 80 µg/mL (≈ 240 µM) | > 150 µM | > 400 µM | > 400 µg/mL | 16 µg/mL (≈ 48 µM) | 0.01 µg/mL (≈ 0.03 µM) | 0.003 µM | 0.003 µM | 56 µM | – | – | – |
| Nc1nc2c(ncn2COC(CO)CO)c(=O)[nH]1 [GANCICLOVIR] | – | > 100 µg/mL | 0.003 µg/mL (≈ 0.0118 µM) | 0.5 µM | 1.5 µM | > 100 µg/mL | 2.4 µg/mL (≈ 9.4 µM) | 0.004 µg/mL (≈ 0.0157 µM) | – | – | – | > 150 µM | > 150 µM | – |
